In ChEMBL document CHEMBL5661979, “Pharmacological inhibition of BMK1 suppresses tumor growth through promyelocytic leukemia protein” (Cancer Cell, 2010):
Calls of active or inactive are those of the source. No cut-off for these calls is given here.

How the values were obtained:
[1] = target: Serine/threonine-protein kinase 4 (Homo sapiens, UniProt Q13043); assay: Inhibition of MST1 in human HeLa cells lysate pre incubated for 15 mins followed by ATP acyl phosphate probe addition and measured after 10 mins by LC-MS/MS analysis; type: subcellular
[2] = target: Serine/threonine-protein kinase PRP4 homolog (Homo sapiens, UniProt Q13523); assay: Inhibition of PRP4 in human HeLa cells lysate pre incubated for 15 mins followed by ATP acyl phosphate probe addition and measured after 10 mins by LC-MS/MS analysis; type: subcellular
[3] = target: Serine/threonine-protein kinase 3/4 (Homo sapiens, UniProt Q13043+Q13188); assay: Inhibition of MST1/2 in human HeLa cells lysate pre incubated for 15 mins followed by ADP acyl phosphate probe addition and measured after 10 mins by LC-MS/MS analysis; type: subcellular
[4] = target: T1, Dual specificity mitogen-activated protein kinase kinase 5 (Homo sapiens) (UniProt Q13163); assay: Inhibition of MAP2K5 in human HeLa cells lysate at 10 uM pre incubated for 15 mins followed by ADP acyl phosphate probe addition and measured after 10 mins by LC-MS/MS analysis relative to control; type: subcellular; settings: time 25.0 min
T1 sequence (whole entry): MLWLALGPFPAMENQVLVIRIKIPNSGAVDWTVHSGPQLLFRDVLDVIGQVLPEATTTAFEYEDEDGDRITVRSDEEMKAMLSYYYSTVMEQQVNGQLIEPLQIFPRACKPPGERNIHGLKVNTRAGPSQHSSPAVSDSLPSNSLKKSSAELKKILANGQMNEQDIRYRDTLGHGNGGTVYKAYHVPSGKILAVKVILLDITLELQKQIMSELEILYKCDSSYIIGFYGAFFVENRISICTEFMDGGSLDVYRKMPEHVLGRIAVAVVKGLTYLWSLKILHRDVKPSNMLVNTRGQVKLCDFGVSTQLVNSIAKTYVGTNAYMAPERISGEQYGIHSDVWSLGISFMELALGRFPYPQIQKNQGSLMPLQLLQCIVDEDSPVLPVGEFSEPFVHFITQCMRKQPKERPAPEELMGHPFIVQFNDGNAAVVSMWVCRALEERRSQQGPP

[5] = target: T2, Serine/threonine-protein kinase ULK3 (Homo sapiens) (UniProt Q6PHR2); assay: Inhibition of ULK3 in human HeLa cells lysate at 2 uM pre incubated for 15 mins followed by ADP acyl phosphate probe addition and measured after 10 mins by LC-MS/MS analysis relative to control; type: subcellular; settings: time 25.0 min
T2 sequence (whole entry): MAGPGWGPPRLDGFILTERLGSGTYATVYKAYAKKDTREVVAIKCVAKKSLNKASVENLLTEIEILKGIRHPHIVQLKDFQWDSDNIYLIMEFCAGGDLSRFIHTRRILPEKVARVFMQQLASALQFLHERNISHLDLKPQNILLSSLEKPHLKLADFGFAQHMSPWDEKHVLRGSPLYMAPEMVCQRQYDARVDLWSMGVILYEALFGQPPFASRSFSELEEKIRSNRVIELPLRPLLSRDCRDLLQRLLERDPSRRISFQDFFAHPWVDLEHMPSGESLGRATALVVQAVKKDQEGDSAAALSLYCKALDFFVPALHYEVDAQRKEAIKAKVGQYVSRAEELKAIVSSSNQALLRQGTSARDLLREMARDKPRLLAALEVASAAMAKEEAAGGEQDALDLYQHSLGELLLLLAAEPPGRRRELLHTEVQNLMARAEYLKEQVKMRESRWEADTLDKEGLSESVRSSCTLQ

[6] = target: AMPK alpha1/alpha2 (Homo sapiens, UniProt P54646+Q13131); assay: Inhibition of AMPKalpha1/2 in human HeLa cells lysate at 50 uM pre incubated for 15 mins followed by ATP acyl phosphate probe addition and measured after 10 mins by LC-MS/MS analysis relative to control; type: subcellular; settings: time 25.0 min
Procedure, shortened: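 HeLa cell lysates (5 mg/mL total protein) were preincubated with inhibitor at 0, 0.8, 2, 10 or 50 μM for 15 min. ATP or ADP acylphosphate probe was then added (5 μM final) for 10 min, and reactions were stopped with urea. Up to four fragment ions per kinase probe-peptide were quantified by targeted MS. % inhibition was taken relative to untreated lysate. Run in duplicate.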

[7] = target: Serine/threonine-protein kinase Aurora (Homo sapiens, UniProt Q96GD4+Q9UQB9+O14965); assay: Inhibition of AurA/AurB/AurC in human HeLa cells lysate at 50 uM pre incubated for 15 mins followed by ATP acyl phosphate probe addition and measured after 10 mins by LC-MS/MS analysis relative to control; type: subcellular; settings: time 25.0 min
Procedure, shortened: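 KiNativ-type profiling in HeLa lysate (5 mg/mL total protein). Lysate preincubated 15 min with inhibitor at 50, 10, 2, 0.8 or 0 μM, then ATP or ADP acylphosphate probe added (5 μM final) for 10 min. Reaction stopped with urea and analysed by targeted MS, using up to four fragment ions per kinase peptide-probe conjugate. % inhibition calculated against untreated lysate. Duplicate reactions.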

[8] = target: T3, Cyclin-dependent kinase 9 (Homo sapiens, UniProt P50750); assay: Inhibition of CDK9 in human HeLa cells lysate at 50 uM pre incubated for 15 mins followed by ATP acyl phosphate probe addition and measured after 10 mins by LC-MS/MS analysis relative to control; type: subcellular; settings: time 25.0 min
Procedure, shortened: (§1)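 KiNativ profiling in HeLa lysate (5 mg/mL total protein). Lysate incubated 15 min with inhibitor at 50, 10, 2, 0.8 or 0 μM. ATP or ADP acylphosphate probe then added (5 μM final) and reacted 10 min. Reaction stopped with urea and analysed by targeted MS, using up to four fragment ions per kinase peptide-probe conjugate. % inhibition taken against untreated lysate. Run in duplicate.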

[9] = target: T4, Phosphatidylinositol 5-phosphate 4-kinase type-2 gamma (Homo sapiens) (UniProt Q8TBX8); assay: Inhibition of PIP5K2C LIP1 site in human HeLa cells lysate at 10 uM pre incubated for 15 mins followed by ATP acyl phosphate probe addition and measured after 10 mins by LC-MS/MS analysis relative to control; type: subcellular; settings: time 25.0 min
T4 sequence (whole entry): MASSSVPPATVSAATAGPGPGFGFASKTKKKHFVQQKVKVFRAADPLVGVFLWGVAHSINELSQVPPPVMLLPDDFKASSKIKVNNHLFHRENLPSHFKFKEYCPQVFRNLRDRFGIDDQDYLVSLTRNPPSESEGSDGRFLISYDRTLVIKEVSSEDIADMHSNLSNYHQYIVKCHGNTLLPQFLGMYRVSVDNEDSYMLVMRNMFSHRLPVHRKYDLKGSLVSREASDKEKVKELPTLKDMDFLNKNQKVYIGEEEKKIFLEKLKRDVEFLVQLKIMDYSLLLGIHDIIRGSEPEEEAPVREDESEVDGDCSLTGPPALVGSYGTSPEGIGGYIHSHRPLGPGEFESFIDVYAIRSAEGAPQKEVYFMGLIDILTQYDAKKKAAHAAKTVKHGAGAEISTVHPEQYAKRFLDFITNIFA

[10] = target: T3, Cyclin-dependent kinase 9; assay: Inhibition of CDK9 in human HeLa cells lysate at 10 uM pre incubated for 15 mins followed by ATP acyl phosphate probe addition and measured after 10 mins by LC-MS/MS analysis relative to control; type: subcellular; settings: time 25.0 min; procedure, shortened: as §1
[11] = target: Serine/threonine-protein kinase PLK4 (Homo sapiens) (UniProt O00444); assay: Inhibition of recombinant Flag-tagged PLK4 (unknown origin) expressed in HEK293 cells at 0.08 to 10 uM in presence of 32P-gamma-ATP; type: cell-based; settings: dose 0.08-10 µM
Sequence of Serine/threonine-protein kinase PLK4 (Homo sapiens) (O00444 whole entry): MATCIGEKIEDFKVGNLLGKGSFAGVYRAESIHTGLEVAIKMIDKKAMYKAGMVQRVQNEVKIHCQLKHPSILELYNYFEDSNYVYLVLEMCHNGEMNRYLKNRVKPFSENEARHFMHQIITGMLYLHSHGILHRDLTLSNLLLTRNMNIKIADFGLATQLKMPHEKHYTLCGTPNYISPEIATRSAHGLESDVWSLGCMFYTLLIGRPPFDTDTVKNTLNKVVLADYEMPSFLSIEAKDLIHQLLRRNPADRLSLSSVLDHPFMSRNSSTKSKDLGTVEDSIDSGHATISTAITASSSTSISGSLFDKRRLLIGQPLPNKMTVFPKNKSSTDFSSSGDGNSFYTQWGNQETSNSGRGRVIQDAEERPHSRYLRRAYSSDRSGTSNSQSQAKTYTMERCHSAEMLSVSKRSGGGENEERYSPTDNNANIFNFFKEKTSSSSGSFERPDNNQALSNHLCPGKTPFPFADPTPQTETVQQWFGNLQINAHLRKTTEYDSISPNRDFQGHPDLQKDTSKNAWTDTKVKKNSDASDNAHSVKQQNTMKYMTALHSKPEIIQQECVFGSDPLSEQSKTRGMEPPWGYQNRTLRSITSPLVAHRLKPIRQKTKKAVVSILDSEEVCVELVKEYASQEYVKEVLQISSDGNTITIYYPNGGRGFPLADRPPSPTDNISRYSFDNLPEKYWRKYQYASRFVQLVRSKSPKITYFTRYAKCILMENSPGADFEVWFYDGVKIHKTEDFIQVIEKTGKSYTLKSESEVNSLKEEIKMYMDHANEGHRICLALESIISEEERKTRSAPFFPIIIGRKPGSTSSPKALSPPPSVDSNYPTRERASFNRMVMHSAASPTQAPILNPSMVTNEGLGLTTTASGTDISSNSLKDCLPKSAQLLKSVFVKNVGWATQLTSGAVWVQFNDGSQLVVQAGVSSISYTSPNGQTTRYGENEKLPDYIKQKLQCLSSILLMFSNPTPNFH

T3 sequence (P50750 whole entry, the tested form may be a part): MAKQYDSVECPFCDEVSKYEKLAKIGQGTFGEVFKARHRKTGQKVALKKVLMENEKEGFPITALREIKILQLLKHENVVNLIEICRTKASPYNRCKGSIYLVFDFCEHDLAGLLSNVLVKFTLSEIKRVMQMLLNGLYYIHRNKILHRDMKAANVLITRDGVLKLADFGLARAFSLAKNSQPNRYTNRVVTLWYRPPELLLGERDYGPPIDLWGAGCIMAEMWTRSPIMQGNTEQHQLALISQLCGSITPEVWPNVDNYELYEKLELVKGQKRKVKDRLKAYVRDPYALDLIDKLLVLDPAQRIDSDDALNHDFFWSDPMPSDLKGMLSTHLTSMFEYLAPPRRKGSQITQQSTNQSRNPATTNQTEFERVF
Sequence of Serine/threonine-protein kinase Aurora (O14965 whole entry, looked up, the tested form may be a part): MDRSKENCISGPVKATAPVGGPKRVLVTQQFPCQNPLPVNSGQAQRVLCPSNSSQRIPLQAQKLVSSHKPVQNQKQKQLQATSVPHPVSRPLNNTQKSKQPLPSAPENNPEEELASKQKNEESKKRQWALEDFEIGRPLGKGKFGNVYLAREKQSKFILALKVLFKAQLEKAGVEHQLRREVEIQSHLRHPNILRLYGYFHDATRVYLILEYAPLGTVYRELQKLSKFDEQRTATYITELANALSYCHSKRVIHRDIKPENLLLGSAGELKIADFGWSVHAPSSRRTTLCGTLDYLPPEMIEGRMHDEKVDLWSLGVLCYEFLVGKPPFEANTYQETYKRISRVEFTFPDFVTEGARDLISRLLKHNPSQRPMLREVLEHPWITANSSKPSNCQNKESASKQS
Sequence of Serine/threonine-protein kinase Aurora (Q96GD4 whole entry, looked up, the tested form may be a part): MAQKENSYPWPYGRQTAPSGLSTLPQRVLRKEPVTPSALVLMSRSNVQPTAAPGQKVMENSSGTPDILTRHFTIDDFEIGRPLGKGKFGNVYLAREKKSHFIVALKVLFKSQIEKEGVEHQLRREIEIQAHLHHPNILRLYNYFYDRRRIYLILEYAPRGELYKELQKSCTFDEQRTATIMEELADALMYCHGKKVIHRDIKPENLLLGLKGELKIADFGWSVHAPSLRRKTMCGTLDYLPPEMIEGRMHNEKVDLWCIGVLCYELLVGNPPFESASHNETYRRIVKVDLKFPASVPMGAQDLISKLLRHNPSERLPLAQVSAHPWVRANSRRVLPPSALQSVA
Sequence of Serine/threonine-protein kinase Aurora (Q9UQB9 whole entry, looked up, the tested form may be a part): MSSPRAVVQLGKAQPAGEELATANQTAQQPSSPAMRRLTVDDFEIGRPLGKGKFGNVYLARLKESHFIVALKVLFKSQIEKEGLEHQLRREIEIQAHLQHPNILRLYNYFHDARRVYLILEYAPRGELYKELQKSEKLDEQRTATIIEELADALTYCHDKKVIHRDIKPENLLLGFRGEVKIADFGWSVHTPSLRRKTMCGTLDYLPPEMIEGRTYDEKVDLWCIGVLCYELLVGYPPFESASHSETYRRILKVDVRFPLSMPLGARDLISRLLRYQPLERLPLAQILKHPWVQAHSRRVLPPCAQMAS
Sequence of Serine/threonine-protein kinase PRP4 homolog (Q13523 whole entry): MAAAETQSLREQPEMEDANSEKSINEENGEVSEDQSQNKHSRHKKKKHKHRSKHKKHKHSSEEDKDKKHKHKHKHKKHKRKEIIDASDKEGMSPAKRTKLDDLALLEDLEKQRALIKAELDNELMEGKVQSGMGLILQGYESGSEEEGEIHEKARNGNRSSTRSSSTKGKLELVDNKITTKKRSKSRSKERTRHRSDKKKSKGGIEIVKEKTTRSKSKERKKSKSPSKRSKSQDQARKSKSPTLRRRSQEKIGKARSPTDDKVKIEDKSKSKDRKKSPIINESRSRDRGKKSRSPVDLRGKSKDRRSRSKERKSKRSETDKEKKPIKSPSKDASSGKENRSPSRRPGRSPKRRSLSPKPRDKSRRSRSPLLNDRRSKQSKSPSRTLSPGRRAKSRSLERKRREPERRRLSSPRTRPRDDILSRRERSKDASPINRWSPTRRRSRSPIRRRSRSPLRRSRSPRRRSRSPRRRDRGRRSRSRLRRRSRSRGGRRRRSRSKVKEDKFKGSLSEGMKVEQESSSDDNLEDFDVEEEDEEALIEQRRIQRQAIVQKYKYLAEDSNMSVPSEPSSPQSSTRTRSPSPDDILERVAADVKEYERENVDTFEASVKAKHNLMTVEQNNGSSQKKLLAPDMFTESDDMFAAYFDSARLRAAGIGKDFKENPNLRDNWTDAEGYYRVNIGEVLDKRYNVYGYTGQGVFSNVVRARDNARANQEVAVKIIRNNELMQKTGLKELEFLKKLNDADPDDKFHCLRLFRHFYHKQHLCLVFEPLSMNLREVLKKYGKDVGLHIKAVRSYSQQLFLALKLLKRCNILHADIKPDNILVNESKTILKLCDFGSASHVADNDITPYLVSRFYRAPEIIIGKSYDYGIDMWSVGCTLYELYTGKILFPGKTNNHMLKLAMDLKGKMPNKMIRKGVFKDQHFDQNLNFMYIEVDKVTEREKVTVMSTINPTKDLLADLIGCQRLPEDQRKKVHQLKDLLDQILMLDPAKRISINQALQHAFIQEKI
Sequence of AMPK alpha1/alpha2 (P54646 whole entry, looked up, the tested form may be a part): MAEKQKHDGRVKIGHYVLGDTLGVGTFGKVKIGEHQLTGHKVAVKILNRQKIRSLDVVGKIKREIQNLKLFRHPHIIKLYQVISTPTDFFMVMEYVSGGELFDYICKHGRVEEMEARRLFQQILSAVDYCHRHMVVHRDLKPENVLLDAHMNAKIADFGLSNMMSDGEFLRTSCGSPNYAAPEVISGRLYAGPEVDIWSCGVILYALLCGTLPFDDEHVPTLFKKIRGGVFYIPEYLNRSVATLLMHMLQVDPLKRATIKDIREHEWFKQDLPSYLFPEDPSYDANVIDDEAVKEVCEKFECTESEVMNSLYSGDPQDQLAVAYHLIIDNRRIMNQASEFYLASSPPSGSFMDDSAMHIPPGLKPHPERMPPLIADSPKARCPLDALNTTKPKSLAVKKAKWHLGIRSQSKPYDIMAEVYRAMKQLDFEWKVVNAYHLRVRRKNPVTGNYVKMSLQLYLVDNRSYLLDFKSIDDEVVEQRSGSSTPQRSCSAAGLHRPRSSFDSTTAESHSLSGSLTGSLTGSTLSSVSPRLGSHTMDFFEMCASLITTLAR
Sequence of AMPK alpha1/alpha2 (Q13131 whole entry, looked up, the tested form may be a part): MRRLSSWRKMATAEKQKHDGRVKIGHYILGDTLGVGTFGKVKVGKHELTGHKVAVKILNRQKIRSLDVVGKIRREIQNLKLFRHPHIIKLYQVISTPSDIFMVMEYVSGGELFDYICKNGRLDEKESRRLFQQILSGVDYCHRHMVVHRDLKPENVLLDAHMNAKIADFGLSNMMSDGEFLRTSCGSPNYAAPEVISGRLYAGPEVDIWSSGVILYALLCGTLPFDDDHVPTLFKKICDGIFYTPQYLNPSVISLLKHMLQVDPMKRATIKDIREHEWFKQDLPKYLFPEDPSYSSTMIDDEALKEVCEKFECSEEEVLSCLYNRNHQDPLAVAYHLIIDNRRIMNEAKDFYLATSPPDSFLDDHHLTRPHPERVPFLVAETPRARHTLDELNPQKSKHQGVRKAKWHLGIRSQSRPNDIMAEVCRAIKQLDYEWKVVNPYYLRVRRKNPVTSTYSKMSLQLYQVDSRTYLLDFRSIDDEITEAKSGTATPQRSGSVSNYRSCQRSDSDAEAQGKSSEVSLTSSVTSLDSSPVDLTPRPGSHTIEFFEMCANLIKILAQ
Sequence of Serine/threonine-protein kinase 4 (Q13043 whole entry): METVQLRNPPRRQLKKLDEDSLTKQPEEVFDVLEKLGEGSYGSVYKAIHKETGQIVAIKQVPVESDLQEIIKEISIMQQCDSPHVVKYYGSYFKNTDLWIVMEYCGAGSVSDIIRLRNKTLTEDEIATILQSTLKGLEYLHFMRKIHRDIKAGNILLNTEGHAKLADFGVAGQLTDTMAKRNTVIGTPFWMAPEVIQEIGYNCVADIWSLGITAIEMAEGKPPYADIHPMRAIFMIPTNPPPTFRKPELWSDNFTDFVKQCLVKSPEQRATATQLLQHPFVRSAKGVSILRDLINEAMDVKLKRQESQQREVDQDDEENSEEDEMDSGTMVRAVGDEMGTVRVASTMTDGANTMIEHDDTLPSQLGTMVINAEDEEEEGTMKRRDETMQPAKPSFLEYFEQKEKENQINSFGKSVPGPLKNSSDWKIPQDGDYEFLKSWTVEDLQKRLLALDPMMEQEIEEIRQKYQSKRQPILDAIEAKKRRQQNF

CCOc1cc(N2CCC(O)CC2)ccc1Nc1ncc2c(n1)N(C)c1ccccc1C(=O)N2C
IC50 [1]: > 50 µM | IC50 [2]: > 50 µM | IC50 [3]: > 50 µM | inhibition [4]: -9.9% | inhibition [5]: 18.8% | inhibition [6]: 32% | inhibition [7]: 10.2% | inhibition [8]: -0.3% | inhibition [9]: -1.3% | inhibition [10]: -4.1% | inhibition [11]: Active
